Screening data deposited in PubChem by Johns Hopkins Ion Channel Center.
RGS4 act = RGS4 potentiation or activation; 0.92% of 310,000 active; B-score at 10 µM; AID 463111; HEK293 M3R/inducible RGS4, carbachol calcium flux Fluo4; stronger effect = lower value;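 active = B-score of the integrated calcium signal more than 4 SD below the library mean, with starting fluorescence not abnormally high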;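 also: negative B-score means reduced calcium response which marks RGS4 activation or potentiation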
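test system = M3R-expressing HEK293 line, RGS4 induced by doxycycline | probe or stimulus = carbachol at ECmax as muscarinic agonist stimulus | timing = dye loading 30 min 37 °C, buffer rest 30 min RT | signal = calcium dye Fluo4 fluorescence | evaluation = B score from integrated fluorescence ratio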
RGS4 inh = inhibitors of human RGS4. P49798. B-score at 10 µM. AID 463165. HEK293 M3R/RGS4 inducible, Fluo-4 calcium flux; stronger effect = higher value; triggered by carbachol at its EC20. 0.45% of 310,000 active;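 active = B-score, a plate-corrected calcium signal, over three deviations above library mean, with baseline fluorescence within five deviations of library mean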;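 also: RGS4 expression induced by doxycycline in cells with stable M3 receptor; B-score is computed from the integrated fluorescence ratio over baseline after carbachol; higher B-score means a larger calcium signal and so more RGS4 inhibition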
Target sequence (P49798 whole entry, looked up): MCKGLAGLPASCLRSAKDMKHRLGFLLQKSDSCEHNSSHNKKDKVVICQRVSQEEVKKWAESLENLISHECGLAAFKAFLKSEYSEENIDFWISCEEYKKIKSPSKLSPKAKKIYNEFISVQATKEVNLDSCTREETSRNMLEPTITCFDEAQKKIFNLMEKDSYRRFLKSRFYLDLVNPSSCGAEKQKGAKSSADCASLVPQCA
MrgX1 allo act = human MrgX1 positive allosteric modulation, primary screen. Q96LB2. MrgX1-HEK293, Fluo-4 calcium flux, FDSS; stronger effect = higher value. B-score at 10 µM. 0.63% of 310,000 active;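 active = plate-corrected calcium response at least 3 library SD above typical, normal starting fluorescence, not activating the receptor alone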;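 also: compound read alongside a low EC10 to EC30 dose of BAM8-22 agonist; peak minus trough fluorescence over baseline measured at the second addition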
Target sequence (Q96LB2 whole entry, looked up): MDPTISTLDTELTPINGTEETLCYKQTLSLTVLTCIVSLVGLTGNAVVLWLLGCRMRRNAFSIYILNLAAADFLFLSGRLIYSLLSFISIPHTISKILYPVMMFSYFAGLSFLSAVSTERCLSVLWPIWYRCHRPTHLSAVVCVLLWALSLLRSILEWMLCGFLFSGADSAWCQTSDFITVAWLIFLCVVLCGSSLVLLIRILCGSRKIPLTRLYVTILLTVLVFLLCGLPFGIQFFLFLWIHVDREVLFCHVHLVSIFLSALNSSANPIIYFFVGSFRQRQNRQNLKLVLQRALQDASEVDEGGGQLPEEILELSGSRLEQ
MrgX1 agonist = activates human MrgX1 receptor signaling | Q96LB2 | MrgX1-HEK293 cells, Fluo-4 calcium fluorescence, agonist mode; stronger effect = higher value | B-score at 10 µM | 0.44% of 310,000 active | AID 588627;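 active = calcium response B-score plate-corrected fluorescence ratio at least 3 library SD, with starting fluorescence B-score inside 5 SD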
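Material: MrgX1-expressing HEK293 cells; input: 15,000 cells per well; doses: test compound given as first of three sequential additions; schedule: overnight plating before 1 h dye loading; technique: Fluo-4 NW calcium-flux fluorescence, kinetic read; evaluation: baseline-normalised fluorescence change ratio, B-scored; control set: plate-wise positive and negative controls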
MrgX1 antagonist = human MrgX1 receptor antagonism, primary screen | MRGX1-HEK293 calcium flux, Fluo-4, BAM8-22 antagonism; stronger effect = lower value | B-score at 10 µM | 1.3% of 310,000 active;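 active = calcium-response B-score plate-corrected more than 3 library SD below zero, starting fluorescence within 5 deviations, no agonist response on first addition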;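 also: peak minus trough fluorescence over baseline after final BAM8-22 challenge near maximal dose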
RGS4 inh valid = validation of RGS4 inhibitors | shares compounds with RGS4 inh | HEK293 M3R/RGS4, carbachol calcium Fluo-4 fluorescence; carbachol added at its EC20; 0 = buffer wells, 100 = carbachol control | calcium response, % at 10 µM | 65% of 1,700 active | AID 492999;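 active = duplicate-averaged calcium response above the buffer-only control mean plus 5 SD of those controls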;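 also: integrated fluorescence ratio F max minus min over baseline F0; higher response in RGS4-induced cells means RGS4 inhibition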
M3R Ca ctr = counter-screen for RGS4 inhibitors: effect in non-induced cells; activity (percent), % at 10 µM; 20% of 1,900 active; HEK293 M3R non-induced, carbachol calcium Fluo-4; submaximal (EC20) carbachol stimulus; buffer wells 0%, carbachol control wells 100%; shares compounds with RGS4 inh; call rule not given here;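 also: RGS4 induction absent so cells express M3R without RGS4; higher means more calcium signal and flags a non-specific hit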
M3R basal Ca ctr = second counter-screen for RGS4 inhibitors: non-induced cells without carbachol | HEK293 M3R/RGS4 non-induced, Fluo-4 calcium, no carbachol; normalised: buffer wells 0%, carbachol wells 100% | shares compounds with RGS4 inh | calcium response (agonist-mode artifact), % at 10 µM | 22% of 1,900 active;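 active = duplicate-averaged calcium rise in uninduced cells above buffer wells' mean plus 5 SD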
Each line names hits and unclear results; the compound was inactive in the other large screens (follow-up assays come after a bar, where shown). Only some compounds are listed: those with a hit (about 3.5% of all), similar ones and a draw of the others.

CCOc1cc(CNc2ccc(N3CCCC3)cc2)cc(Cl)c1OC	RGS4 inh 5.13 | RGS4 inh valid 14.0% | M3R Ca ctr inactive | M3R basal Ca ctr inactive
COc1cc(/C=C(/C(=O)c2cccs2)c2nc3ccccc3[nH]2)ccc1O	RGS4 inh 9.2 | RGS4 inh valid 18% | M3R Ca ctr inactive | M3R basal Ca ctr inactive
CC1=NNC(=O)C1C(c1ccc(Cl)cc1)C(C#N)C#N (configuration not stated)	none
Cn1cc(Cl)c(C(=O)NC2CCCCCC2)n1	none
CN(CC(=O)Nc1ccccc1Br)C(=O)C(Cc1ccccc1)NC(=O)c1ccccc1 (configuration not stated)	none
CC(=O)/C=C1/C(=O)Nc2ccccc21	RGS4 inh 18.3 | RGS4 inh valid 33.5% | M3R Ca ctr 43.5% | M3R basal Ca ctr 26.5%
Cc1ccc(NC(=O)C2CCN(S(C)(=O)=O)CC2)c(C)c1	none
CCO/C=N/Nc1nc(C(F)(F)F)nc2c1cnn2Cc1ccccc1	none
O=C(CNC(=O)Cc1ccccc1)NCC(=O)OCC(=O)c1ccc(F)cc1	none
Cc1ccc(-c2ccc(C(=O)NCc3ccccc3)o2)c2ccccc12	RGS4 inh 7 | RGS4 inh valid inactive | M3R Ca ctr inactive | M3R basal Ca ctr inactive
O=C(Nc1ccccc1Cl)c1cc[n+](Cc2ccc([N+](=O)[O-])cc2)cc1	none
O=[N+]([O-])c1cc(Cl)c2cccnc2c1O	none | M3R Ca ctr inactive | M3R basal Ca ctr 134%
O=C1C(Cl)=C(Nc2cccc(O)c2)C(=O)N1Cc1ccccc1	none
Cc1ccc(OCCn2cccn2)c(C)c1	none
CCOc1cc(/C=C2\CN(CC)C/C(=C\c3ccc(O)c(OCC)c3)C2=O)ccc1O	RGS4 inh 11.7, MrgX1 agonist 26.9 | RGS4 inh valid 48.0% | M3R Ca ctr 36.5% | M3R basal Ca ctr 12.5%
O=C(c1nnsc1S(=O)c1ccc(Cl)cc1)N1CCOCC1 (configuration not stated)	RGS4 inh 7.1 (no result: MrgX1 allo act, MrgX1 agonist, MrgX1 antagonist) | RGS4 inh valid 31% | M3R Ca ctr inactive | M3R basal Ca ctr 24%
O=C1c2cc(O)cc(O)c2C(=O)c2c1cc(O)c([C@@H](CO)CCO)c2O	RGS4 inh 6.3 | RGS4 inh valid 17.5% | M3R Ca ctr inactive | M3R basal Ca ctr 67.0%
O=C(COC(=O)/C=C/c1cccs1)Nc1nc(-c2cccc(Br)c2)cs1	none | RGS4 inh valid inactive | M3R Ca ctr inactive | M3R basal Ca ctr 12%
O=C(c1ccc(-c2cccc(Cl)c2Cl)o1)N1CCOCC1	none
Cc1c(C=O)c2ccccn2c1C(=O)c1ccccc1	none
COc1cccc(NC(=O)CSCc2cc(=O)n3nc(C4CC4)sc3n2)c1	none
O=C1/C(=C\c2ccc(O)cc2)SC(=S)N1Cc1ccccc1	RGS4 inh 8.1 | RGS4 inh valid 14% | M3R Ca ctr inactive | M3R basal Ca ctr 28%
CCOC(=O)c1cc(C)nc(Sc2ccc(C)cc2)c1C#N	none
CCOC(=O)C1=C(c2ccccc2)NC(=O)NC1c1cc(Cl)c(O)c(OC)c1 (configuration not stated)	none
O=C1NC(c2ccccc2)=C(c2nc3ccccc3s2)C(c2ccc(F)cc2)N1 (configuration not stated)	none | M3R Ca ctr inactive | M3R basal Ca ctr inactive
Cc1ccc(C)c(/C=C/C(=O)c2ccccc(=O)c2O)c1	RGS4 inh 7.5 | RGS4 inh valid 14% | M3R Ca ctr inactive | M3R basal Ca ctr 40%
Cc1cc(NC(=O)c2cc(-c3ccccc3Cl)nc3ccccc23)no1	none
CO/C=C\C=C/c1nnn(-c2ccc(Cl)cc2)n1	RGS4 inh 7.46 | RGS4 inh valid inactive | M3R Ca ctr inactive | M3R basal Ca ctr 8.0%
CCc1cccc(CC)c1NC(=S)NCCc1c(C)[nH]c2ccccc12	RGS4 inh 6.2 | RGS4 inh valid 22% | M3R Ca ctr inactive | M3R basal Ca ctr inactive
O=C(Nc1ccc(Cl)cc1)C1CCCN(c2ncnc3c2nc2n3CCCCC2)C1 (configuration not stated)	none
CN(C)/N=C/C=C1\CC/C(=C\c2ccc(F)c(F)c2)C1=O	none | M3R Ca ctr inactive | M3R basal Ca ctr 16.0%
COC(=O)c1ccc(COc2ccccc2/C=C(\C#N)C(=O)NC(C)C)cc1	none
COc1c(-c2ccc(O)cc2)oc2cc(O)cc(O)c2c1=O	none (no result: RGS4 act, RGS4 inh)
CSc1nc(SCCO)c2sc3nc(-c4ccco4)c4c(c3c2n1)CC(C)(C)OC4	none (no result: MrgX1 allo act, MrgX1 agonist, MrgX1 antagonist)
CCOC(=O)Cn1nc(C)n(-c2ccc(C(C)(C)C)cc2)c1=O	none
CCn1c2ccccc2c2cc(/C=N/NC(=O)c3ccccc3)ccc21	none | RGS4 inh valid inactive | M3R Ca ctr inactive | M3R basal Ca ctr inactive
COc1cccc(Oc2cn[nH]c2-c2ccc(OCC(=O)NN)cc2O)c1	none
COc1ccccc1CCCNC(=O)C1CCC(=O)N(CCCN2CCCC2=O)C1 (configuration not stated)	none
COCCSc1ccccc1C(=O)Nc1ccc(Cl)cc1	none
CCOCCCN(C)C1CCN(C(=O)c2oc3ccccc3c2NC(=O)COc2ccc(F)cc2)CC1	none
CCN(CC(=O)NC(C)C)Cc1nc2c(Br)cc(Br)cc2c(=O)[nH]1	RGS4 inh 5 | RGS4 inh valid 25% | M3R Ca ctr inactive | M3R basal Ca ctr 12%
CC(=O)NNC(=O)c1sc(=S)n2c1[nH]c(=O)c1sccc12	none
COc1ccc(C(=O)NCC(=O)N2CCCCC2)cc1OC	none
Cc1nn(-c2ccc(Cl)cc2)c(=O)c2ccccc12	none
